Measurements from ChEMBL document CHEMBL2146455, “Structure-activity studies on the spiroketal moiety of a simplified analogue of debromoaplysiatoxin with antiproliferative activity” (J Med Chem, 2012).

How the values were obtained:
[1] = test system: NCI-H460; test: Growth inhibition of human NCI-H460 cells after 48 hrs by sulforhodamine B assay; type: functional; details: NCI-H460, 48 h
Outline: (§1)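 Cell line from a 39-line human cancer panel, grown in RPMI 1640 with 5% FBS and attached overnight. Exposed 48 h to drug at 10⁻⁸ to 10⁻⁴ M (tenfold steps). Sulforhodamine B read at 525 nm against control and time-0 wells. % growth = 100[(T − T₀)/(C − T₀)] from duplicate points; GI₅₀ is the level giving 50.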

[2] = target: Protein kinase C alpha type (Homo sapiens, UniProt P17252); test: Inhibition of [3H]PDBu binding to PKCalpha C1A domain
Outline: (§2)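 Displacement of [³H]PDBu (20 nM) from synthetic PKC C1 peptides (10−20 nM; about 3 nM properly folded) in 50 mM Tris-maleate, pH 7.4 at 4 °C. Buffer held 50 μg/mL phosphatidylserine and 3 mg/mL bovine γ-globulin, with inhibitor at various concentrations. IC₅₀ taken from 50% loss of specific binding by probit; Ki by the Sharkey–Blumberg method.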

[3] = target: Protein kinase C gamma type (Homo sapiens, UniProt P05129); test: Inhibition of [3H]PDBu binding to PKCgamma C1A domain; outline: as §2
[4] = target: Protein kinase C eta type (Homo sapiens, UniProt P24723); test: Inhibition of [3H]PDBu binding to PKCeta C1B domain; outline: as §2
Protein kinase C eta type, sequence (P24723 whole entry, the tested form may be a part): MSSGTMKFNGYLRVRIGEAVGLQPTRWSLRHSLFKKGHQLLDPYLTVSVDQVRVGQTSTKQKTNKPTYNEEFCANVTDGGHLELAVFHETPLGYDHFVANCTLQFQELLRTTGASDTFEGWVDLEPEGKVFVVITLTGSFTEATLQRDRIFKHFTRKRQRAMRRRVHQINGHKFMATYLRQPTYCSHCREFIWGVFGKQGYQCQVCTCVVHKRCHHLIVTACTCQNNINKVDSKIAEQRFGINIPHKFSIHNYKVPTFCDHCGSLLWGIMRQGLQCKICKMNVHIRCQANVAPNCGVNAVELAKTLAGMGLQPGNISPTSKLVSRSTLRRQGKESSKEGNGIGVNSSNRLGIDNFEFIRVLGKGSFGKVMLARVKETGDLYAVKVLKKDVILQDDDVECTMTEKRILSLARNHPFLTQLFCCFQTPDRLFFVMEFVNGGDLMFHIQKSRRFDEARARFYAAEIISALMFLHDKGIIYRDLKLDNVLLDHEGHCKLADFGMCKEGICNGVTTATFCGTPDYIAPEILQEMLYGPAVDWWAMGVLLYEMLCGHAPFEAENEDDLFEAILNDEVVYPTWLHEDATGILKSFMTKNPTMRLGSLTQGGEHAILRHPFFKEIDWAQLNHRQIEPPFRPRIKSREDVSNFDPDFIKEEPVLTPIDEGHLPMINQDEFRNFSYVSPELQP

[5] = test system: Raji; test: Tumor promoting activity in human Raji cells assessed as induction of EBV-early antigen activation at 1 uM after 48 hrs by FITC staining based indirect immunofluorescence assay; type: cell-based
Outline: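 Raji B-lymphoblastoid cells (5 × 10⁵/mL) held 48 h at 37 °C, 5% CO₂, in RPMI 1640 with 10% FBS. Medium contained 4 mM sodium n-butyrate and compound at 10, 100 or 1000 nM final, with 0.4% DMSO final. Smears stained by indirect immunofluorescence using NPC patient serum and FITC anti-human IgG. At least 500 cells counted; result given as % EA-positive.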

[6] = test system: LOX IMVI; test: Growth inhibition of human LOXIMVI cells after 48 hrs by sulforhodamine B assay; type: functional; outline: as §1
[7] = test system: MDA-MB-231; test: Growth inhibition of human MDA-MB-231 cells after 48 hrs by sulforhodamine B assay; type: functional; details: MDA-MB-231, 48 h; outline: as §1
[8] = test system: St-4; test: Growth inhibition of human St-4 cells after 48 hrs by sulforhodamine B assay; type: functional; details: St-4, 48 h; outline: as §1
[9] = target: T1, Protein kinase C epsilon type (Homo sapiens, UniProt Q02156); test: Inhibition of [3H]PDBu binding to PKCepsilon C1B domain; outline: as §2
T1 sequence (Q02156 whole entry): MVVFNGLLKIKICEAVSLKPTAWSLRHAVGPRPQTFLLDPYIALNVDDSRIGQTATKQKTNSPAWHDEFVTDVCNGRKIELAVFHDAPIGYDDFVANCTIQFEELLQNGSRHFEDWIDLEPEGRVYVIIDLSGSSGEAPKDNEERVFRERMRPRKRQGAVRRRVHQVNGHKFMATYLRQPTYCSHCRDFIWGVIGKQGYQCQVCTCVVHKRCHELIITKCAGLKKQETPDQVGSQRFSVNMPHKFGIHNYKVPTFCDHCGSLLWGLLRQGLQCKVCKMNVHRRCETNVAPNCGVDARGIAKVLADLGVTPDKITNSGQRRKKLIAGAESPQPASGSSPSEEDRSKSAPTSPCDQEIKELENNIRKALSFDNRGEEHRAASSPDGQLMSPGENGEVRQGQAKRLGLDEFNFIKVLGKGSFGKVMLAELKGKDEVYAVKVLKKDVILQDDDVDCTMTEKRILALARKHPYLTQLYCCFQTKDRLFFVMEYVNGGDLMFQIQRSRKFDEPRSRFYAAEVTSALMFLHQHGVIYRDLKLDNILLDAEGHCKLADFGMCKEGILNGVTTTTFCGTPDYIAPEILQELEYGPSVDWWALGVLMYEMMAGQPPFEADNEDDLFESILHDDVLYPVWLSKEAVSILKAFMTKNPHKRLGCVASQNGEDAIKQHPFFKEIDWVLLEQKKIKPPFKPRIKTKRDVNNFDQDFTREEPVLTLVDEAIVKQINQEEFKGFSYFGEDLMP

[10] = Growth inhibition of human HBC4 cells after 48 hrs by sulforhodamine B assay; type: functional; details: HBC4, 48 h; outline: as §1
[11] = n-Octanol-water partition coefficient, log P of the compound by HPLC analysis; type: physicochemical
[12] = test system: A549; test: Growth inhibition of human A549 cells after 48 hrs by sulforhodamine B assay; type: functional; details: A549, 48 h; outline: as §1
[13] = target: Protein kinase C theta type (Homo sapiens, UniProt Q04759); test: Inhibition of [3H]PDBu binding to PKCtheta C1B domain; outline: as §2
Protein kinase C theta type, sequence (Q04759 whole entry, the tested form may be a part): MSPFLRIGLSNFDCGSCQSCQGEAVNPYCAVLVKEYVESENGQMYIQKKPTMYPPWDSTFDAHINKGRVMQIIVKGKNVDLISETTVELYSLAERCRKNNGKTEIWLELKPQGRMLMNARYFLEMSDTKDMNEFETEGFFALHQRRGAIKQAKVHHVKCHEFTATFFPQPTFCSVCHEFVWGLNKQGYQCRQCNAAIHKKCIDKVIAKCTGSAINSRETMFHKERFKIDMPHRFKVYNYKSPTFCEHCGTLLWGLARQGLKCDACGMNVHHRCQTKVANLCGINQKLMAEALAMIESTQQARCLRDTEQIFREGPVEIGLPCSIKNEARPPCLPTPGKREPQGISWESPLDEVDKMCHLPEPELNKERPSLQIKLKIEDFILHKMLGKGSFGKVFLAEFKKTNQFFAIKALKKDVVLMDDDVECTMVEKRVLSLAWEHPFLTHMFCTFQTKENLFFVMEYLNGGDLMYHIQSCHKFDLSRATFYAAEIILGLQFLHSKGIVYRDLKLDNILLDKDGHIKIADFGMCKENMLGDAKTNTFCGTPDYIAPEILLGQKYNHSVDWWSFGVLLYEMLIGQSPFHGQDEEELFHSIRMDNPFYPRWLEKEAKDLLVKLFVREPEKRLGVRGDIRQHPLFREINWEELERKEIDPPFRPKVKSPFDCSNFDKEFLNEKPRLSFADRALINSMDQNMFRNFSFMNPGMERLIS

[14] = target: Protein kinase C delta type (Homo sapiens, UniProt Q05655); test: Inhibition of [3H]PDBu binding to PKCdelta C1B domain; outline: as §2
Protein kinase C delta type, sequence (Q05655 whole entry, the tested form may be a part): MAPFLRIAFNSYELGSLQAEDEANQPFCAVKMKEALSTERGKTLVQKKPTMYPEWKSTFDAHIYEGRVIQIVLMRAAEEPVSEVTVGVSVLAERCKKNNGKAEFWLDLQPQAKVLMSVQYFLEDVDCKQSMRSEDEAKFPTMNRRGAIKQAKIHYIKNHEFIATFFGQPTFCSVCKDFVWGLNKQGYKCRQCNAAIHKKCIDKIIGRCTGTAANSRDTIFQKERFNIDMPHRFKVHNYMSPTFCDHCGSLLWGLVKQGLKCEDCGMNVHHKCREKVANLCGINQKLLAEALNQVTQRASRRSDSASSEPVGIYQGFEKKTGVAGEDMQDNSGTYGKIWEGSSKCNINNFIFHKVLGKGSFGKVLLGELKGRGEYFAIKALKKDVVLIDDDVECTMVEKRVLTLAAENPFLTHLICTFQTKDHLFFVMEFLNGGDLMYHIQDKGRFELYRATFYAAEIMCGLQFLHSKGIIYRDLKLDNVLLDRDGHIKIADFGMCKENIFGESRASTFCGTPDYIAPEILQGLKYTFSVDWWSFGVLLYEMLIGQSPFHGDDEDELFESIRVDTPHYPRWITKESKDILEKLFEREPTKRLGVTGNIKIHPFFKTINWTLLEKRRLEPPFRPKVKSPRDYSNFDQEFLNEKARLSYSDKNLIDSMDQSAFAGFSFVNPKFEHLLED

[15] = test system: SNB-78; test: Growth inhibition of human SNB-78 cells after 48 hrs by sulforhodamine B assay; type: functional; details: SNB-78, 48 h; outline: as §1
[16] = test system: HCC 2998; test: Growth inhibition of human HCC2998 cells after 48 hrs by sulforhodamine B assay; type: functional; details: HCC 2998, 48 h; outline: as §1
[17] = target: Protein kinase C beta type (Homo sapiens, UniProt P05771); test: Inhibition of [3H]PDBu binding to PKCbeta C1A domain; outline: as §2
Protein kinase C beta type, sequence (P05771 whole entry, the tested form may be a part): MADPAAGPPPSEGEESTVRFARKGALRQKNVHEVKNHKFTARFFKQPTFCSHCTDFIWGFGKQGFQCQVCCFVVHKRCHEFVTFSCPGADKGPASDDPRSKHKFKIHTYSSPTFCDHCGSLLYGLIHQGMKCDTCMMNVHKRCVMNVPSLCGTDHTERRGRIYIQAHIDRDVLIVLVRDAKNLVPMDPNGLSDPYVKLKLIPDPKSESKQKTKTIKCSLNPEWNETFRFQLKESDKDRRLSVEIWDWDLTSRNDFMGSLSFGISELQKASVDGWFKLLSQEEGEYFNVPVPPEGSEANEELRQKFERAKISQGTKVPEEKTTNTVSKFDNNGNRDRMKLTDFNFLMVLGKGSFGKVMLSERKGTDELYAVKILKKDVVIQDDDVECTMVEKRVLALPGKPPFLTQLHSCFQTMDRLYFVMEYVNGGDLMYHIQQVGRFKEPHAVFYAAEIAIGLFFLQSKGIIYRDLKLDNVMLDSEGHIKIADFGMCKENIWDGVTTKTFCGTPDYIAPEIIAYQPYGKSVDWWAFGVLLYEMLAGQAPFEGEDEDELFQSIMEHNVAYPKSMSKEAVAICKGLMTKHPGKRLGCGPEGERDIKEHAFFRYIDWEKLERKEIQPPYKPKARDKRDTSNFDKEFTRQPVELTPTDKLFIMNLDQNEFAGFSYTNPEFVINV

[18] = test system: Mus musculus; test: Tumor promoting activity in DMBA treated ICR mouse assessed as number of papillomas at 1.7 nmol administered 1 week after DMBA challenge twice weekly measured after 20 weeks by two-stage carcinogenesis test; type: organism-based; details: in vivo, 3360 h
Outline: (§3)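 Two-stage mouse skin model in ICR mice, 10 per group. Back skin initiated with a single 390 nmol dose of DMBA, then promoted with 1.7 nmol of test compound; TPA served as control. Scored as tumor-bearing mice (%), compared by Fisher's exact test, and papillomas per mouse, compared by Welch's t-test; p < 0.05.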

[19] = test system: Mus musculus; test: Tumor promoting activity in ICR mouse assessed as effect on DMBA-mediated skin carcinogenesis at 1.7 nmol administered 1 week after DMBA challenge twice weekly measured after 11 weeks by two-stage carcinogenesis test; type: organism-based; details: in vivo, 1848 h; outline: as §3
[20] = test system: Mus musculus; test: Tumor promoting activity in ICR mouse assessed as effect on DMBA-mediated skin carcinogenesis at 1.7 nmol administered 1 week after DMBA challenge twice weekly measured after 6 weeks by two-stage carcinogenesis test; type: organism-based; details: in vivo, 1008 h; outline: as §3
[21] = test system: Mus musculus; test: Tumor promoting activity in ICR mouse assessed as effect on DMBA-mediated skin carcinogenesis at 8.5 nmol administered 1 week after DMBA challenge twice weekly measured after 20 weeks by two-stage carcinogenesis test; type: organism-based; details: in vivo, 3360 h
Outline: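 Two-stage skin carcinogenesis in ICR mice, with 10 mice per group. The back skin was initiated with a single 390 nmol DMBA dose, then treated with the test compound. The control group received DMBA plus 1.7 nmol TPA. Read-outs were percentage of tumor-bearing mice and papillomas per mouse, compared by Fisher's exact test and Welch's t-test (p < 0.05).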

[22] = test system: Mus musculus; test: Tumor promoting activity in ICR mouse assessed as effect on DMBA-mediated skin carcinogenesis at 1.7 nmol administered 1 week after DMBA challenge twice weekly measured by two-stage carcinogenesis test; type: organism-based; details: in vivo, 168 h; outline: as §3
[23] = test system: Raji; test: Tumor promoting activity in human Raji cells assessed as induction of EBV-early antigen activation after 48 hrs by FITC staining based indirect immunofluorescence assay; type: cell-based
Outline: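 Raji cells (5 × 10⁵/mL) were grown in RPMI 1640 with 10% FBS at 37 °C and 5% CO₂, with 4 mM sodium n-butyrate as synergist. Compounds were tested at 10, 100 or 1000 nM final, with DMSO at 0.4% final, for 48 h. Cell smears were stained by indirect immunofluorescence using NPC patient serum and FITC anti-human IgG. At least 500 cells were counted and the percentage of EA-positive cells recorded.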

| SMILES | GI50 [1] | Ki [2] | Ki [3] | Ki [4] | Activity [5] | GI50 [6] | GI50 [7] | GI50 [8] | Ki [9] | GI50 [10] | logP [11] | GI50 [12] | Ki [13] | Ki [14] | GI50 [15] | GI50 [16] | Ki [17] | other results |
| --- | --- | --- | --- | --- | --- | --- | --- | --- | --- | --- | --- | --- | --- | --- | --- | --- | --- | --- |
| C[C@@H]1CC(C)(C)[C@@]23C[C@@H](C[C@@H](CCCCc4cccc(O)c4)O2)OC(=O)C[C@H](CO)OC(=O)C[C@@H]1O3 | 1.26 µM | 0.015 µM | 0.012 µM | 0.0059 µM | < 10% | 4.17 µM | 1.55 µM | 6.03 µM | 0.017 µM | 0.275 µM | 3.7 | 7.41 µM | 0.0029 µM | 0.0033 µM | 17.4 µM | 4.07 µM | 0.015 µM | – |
| CCCCCCCCCCCCCC(=O)O[C@@H]1[C@@H](C)[C@@]2(O)[C@@H](C=C(CO)C[C@]3(O)C(=O)C(C)=C[C@@H]23)[C@@H]2C(C)(C)[C@]12OC(C)=O [PHORBOL MYRISTATE ACETATE] | – | – | – | – | Toxic | – | – | – | – | – | – | – | – | – | – | – | – | Activity [18]: Toxic; Activity [19]: 100%; Activity [20]: Toxic |
| C[C@H]1[C@@H]2C[C@@]3(O[C@H](CCC3(C)C)CC(=O)O[C@@H](CO)CC(=O)O2)O[C@@H]1CCCCc1cccc(O)c1 | 0.0851 µM | 0.0047 µM | 0.0055 µM | 0.00045 µM | < 10% | 0.617 µM | 0.126 µM | 0.575 µM | 0.002 µM | 0.0331 µM | 3.6 | 0.977 µM | 0.00054 µM | 0.00046 µM | 0.891 µM | 0.339 µM | 0.012 µM | Activity [21]: Non-toxic |
| CO[C@@H](CC[C@H](C)[C@H]1O[C@@]23C[C@H](OC(=O)C[C@H]([C@@H](C)O)OC(=O)C[C@](O)(O2)[C@H](C)CC3(C)C)[C@@H]1C)c1cccc(O)c1 [DEBROMOAPLYSIATOXIN] | 0.347 µM | 0.00026 µM | 0.00038 µM | 0.00011 µM | Toxic | 2.04 µM | 0.933 µM | 0.363 µM | 0.00063 µM | 0.339 µM | 4.4 | 1.15 µM | 0.00011 µM | 0.0002 µM | 15.8 µM | 0.813 µM | 0.00017 µM | Activity [22]: Toxic |
| CC1(C)CC[C@@H]2CC(=O)O[C@@H](CO)CC(=O)O[C@@H]3C[C@@H](CCCCc4cccc(O)c4)O[C@@]1(C3)O2 | – | – | – | – | – | – | – | – | – | – | 3.3 | – | – | – | – | – | – | Activity [23]: Toxic |
